Screening results (PubChem)
PKA-R1A act = activators of PKA-R1A holoenzyme, primary screen, biochemical, fluorescence polarization, Cy5-IP20, bovine R1A, mouse PKAc. cAMP-dependent protein kinase type I-alpha regulatory subunit (Bos taurus) + …. PKA-R1A dissociation; scaled: DMSO 0%, 113 µM cGMP 100%. activation, % at 11.4 µM. 340,000 tested, 0.083% active. AID 504707, 2011;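 active = percent activation above the mean of all tested compounds plus 3 SD, cut at about 19% in these data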;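 note: higher means more PKAc released from R1A so a rise in polarization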
T cell HTS = modulators of CD8 T cell-vesicle binding, primary screen, mouse 2C CD8+ T cells, flow cytometry. AID 2052, 2009. 330,000 tested, 0.068% active. 2C CD8+ T cell-vesicle binding; hits give low values. response (vesicle binding), % at 7 µM;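 active = response, share of CD8 T cells binding vesicles, and their 90th percentile fluorescence all below set limits, cut at about 80% in these data, passing the limit was not always enough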;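 note: values below 100% mean blocked vesicle binding to the CD8+ T cells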
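Assay system: 2C TCR transgenic mouse naive CD8+ T cells, MACS-purified | Read-out: CD8+ gate FL2 mean fluorescence as % of same-row positive control | Signal: High-throughput flow cytometry with anti-B7-1 and anti-CD8 staining | Timing: Binding step 1.5 h, 37 °C, antibody labelling 20 min, ice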
PfG6PD inh = PfG6PD enzyme inhibitors, primary screen, biochemical, fluorescence intensity, uHTS; glucose-6-phosphate dehydrogenase-6-phosphogluconolactonase (Plasmodium falciparum 3D7); PfGluPho enzyme, NADPH resazurin-diaphorase fluorescence; inhibition, % at 20 µM; 350,000 tested, 0.78% active; AID 504690, 2011;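 active = inhibition reaching at least a set limit at 20 µM in the primary screen, cut at about 59% in these data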;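 note: 0% = DMSO wells with substrate and 100% = DMSO wells lacking glucose-6-phosphate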
ATG4B inh = ATG4B protease inhibitors, primary screen, biochemical, fluorescence, uHTS | Cysteine protease ATG4B (Homo sapiens), Q9Y4P1 | ATG4B cleavage of LC3-PLA2, NBD-HPC fluorescence, 1 h | inhibition, % at 8.33 µM | 340,000 tested, 0.51% active; in the data active = inhibition above about 40%
Target sequence (Q9Y4P1 whole entry, looked up): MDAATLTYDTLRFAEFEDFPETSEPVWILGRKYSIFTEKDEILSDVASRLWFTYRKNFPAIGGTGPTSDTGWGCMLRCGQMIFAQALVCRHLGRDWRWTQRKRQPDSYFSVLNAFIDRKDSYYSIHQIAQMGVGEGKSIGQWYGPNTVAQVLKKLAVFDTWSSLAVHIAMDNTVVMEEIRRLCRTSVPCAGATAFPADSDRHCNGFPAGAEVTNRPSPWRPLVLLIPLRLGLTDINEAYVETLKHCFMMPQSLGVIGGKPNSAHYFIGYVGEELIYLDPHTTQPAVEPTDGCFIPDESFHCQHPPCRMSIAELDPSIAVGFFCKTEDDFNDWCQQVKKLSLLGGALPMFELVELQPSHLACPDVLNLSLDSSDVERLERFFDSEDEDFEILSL
HKDC1 inh = HKDC1 hexokinase inhibitors, primary screen, biochemical, fluorescence, uHTS; Q2TB90; AID 493160, 2011; recombinant HKDC1, G6PDH/diaphorase resazurin coupled fluorescence; 340,000 tested, 0.16% active; inhibition, % at 20 µM;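 active = inhibition above about 35% when tested at 20 µM, limit read from the data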;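 note: plate controls were DMSO wells with enzyme for no effect and DMSO wells lacking enzyme for full effect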
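Test system: Recombinant HKDC1 (HK5) hexokinase enzyme, produced in-house | Input: HKDC1 at 5 µg/mL | Buffer or medium: Tris pH 8.0 buffer with MgCl2, Tween-20, BSA, BME | Schedule: 90 min reaction incubation at room temperature, dark | Technique: Resazurin-to-resorufin fluorescence via G6PDH and diaphorase coupling, 525/613 nm | Controls: DMSO wells with and without enzyme mix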
PKA-R2B activ = activators of PKA-R2B holoenzyme, primary screen, biochemical, fluorescence polarization, Cy5-IP20, human | cAMP-dependent protein kinase catalytic subunit beta (Homo sapiens) + cAMP-dependent … | PKA-R2B holoenzyme dissociation; R2B truncated from residue 108, S112A mutant; 0% DMSO only, 100% 113 µM cGMP | activation, % at 11.4 µM | 340,000 tested, 0.079% active | AID 504700, 2011;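 active = activation above a cutoff set at the mean over all compounds plus 3 SD, cut at about 18% in these data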;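 note: higher means more holoenzyme dissociation and a rise in polarization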
ATG4B confirm = ATG4B protease inhibitors, retest, confirmation, biochemical, fluorescence, single concentration; shares compounds with ATG4B inh; AID 504757, 2011; inhibition, % at 8.33 µM; 320 tested, 92% active; ATG4B protease fluorescent substrate cleavage assay; in the data active = inhibition above about 39%
PLA2 counter = PLA2 enzyme inhibition, counter-screen for ATG4B inhibitor project, biochemical, single concentration, uHTS hits | shares compounds with ATG4B inh | purified PLA2, NBD-C6-HPC fluorescence, 45 min | inhibition, % at 8.33 µM | 1,600 tested, 66% active; in the data active = inhibition above about 50%
Numbers without * were called inactive; i = inactive; . = no result given. This is a sample that favours compounds with a hit; in the whole collection about 1.6% have one here.

SMILES | PKA-R1A act | T cell HTS | PfG6PD inh | ATG4B inh | HKDC1 inh | PKA-R2B activ | PLA2 counter | others
O=C(COc1ccccc1)NCC(=O)N1CCCC(C(F)(F)F)C1 (stereo not drawn) | -3 | . | -8 | -8 | -4 | 8 | .
CCNC(=S)N1CCN(c2nc(CC)nc3sc4c(c23)CCCC4)CC1 | -7 | 274 | 21 | 73* | 1 | 0 | 83*
Cn1nnnc1SCC(=O)NC1CCCC1 | 2 | 160 | -7 | -4 | 0 | 0 | .
Nc1nnc(SCCOc2ccccc2)s1 | -6 | 420 | -4 | 0 | -10 | 8 | .
Cc1cccc(C)c1OCc1cc(C(=O)NCc2ccc(Cl)s2)no1 | -9 | 615 | 8 | 61* | -3 | 5 | 67*
S=C(Nc1ccccc1Oc1ccccc1)Nc1cccc(Cl)c1Cl | 2 | 525 | 4 | 88* | 3 | -12 | 95*
Cc1nc(N2CCN(C(=O)c3ccco3)CC2)c2c3c(sc2n1)CCCC3 | 8 | 409 | -22 | 68* | 6 | 6 | 67*
Cc1nn(-c2cccc(C(F)(F)F)c2)c(Cl)c1/C=N/Nc1cccc(C(=O)O)c1 | 7 | 295 | -22 | 57* | -3 | -14 | 67*
O=C1NN(c2ccccc2)C(=O)/C1=C/c1ccc(Sc2cccc3ccccc23)o1 | -2 | 130 | -23 | 44* | 19 | -8 | 32 | ATG4B confirm=51*
C[C@@H]1CN([C@@H](C)CO)C(=O)CCCn2nncc2CO[C@H]1CN(C)Cc1ccc(Cl)c(Cl)c1 | 7 | . | 3 | . | . | 11 | .
CC(NC(=O)COc1ccccc1-c1ccccc1)c1ccccc1 (stereo not drawn) | -5 | 208 | 24 | 42* | 0 | -4 | 52*
CC(=NNC(=S)Nc1ccc(C)cc1)c1ccccn1 | 4 | . | 29 | 0 | -39 | -2 | .
O=C(CSc1nnc(COc2ccc(Cl)cc2)n1Cc1ccco1)c1ccccc1F | -7 | i | -3 | 44* | 1 | 1 | 34 | ATG4B confirm=57*
O=C(NNc1ccc(C2CCCCC2)cc1)C(O)(c1ccccc1)c1cccs1 (stereo not drawn) | -12 | 577 | 20 | 67* | 3 | 3 | 70*
O=C(O)c1ccccc1NS(=O)(=O)c1ccc(NNC(=S)Nc2ccc(OC(F)F)cc2)c([N+](=O)[O-])c1 | 13 | . | -1 | 51* | -9 | 4 | 64*
CC(C)c1ccc(NC2CCCN(C(=O)c3cccs3)C2)cc1 (stereo not drawn) | -2 | 325 | 0 | 76* | 2 | -3 | 73*
CCCCN1CC(=O)N2[C@H](c3ccc(Cl)cc3)[C@@H]3C(=O)N(CC)C(=O)[C@@H]3[C@]2(Cc2ccccc2)C1=O | -15 | 405 | -14 | 3 | 2 | 1 | .
Cc1ccc(NS(=O)(=O)c2c(C(=O)N3CCCCCC3)c(C)n(C)c2C)c(C)c1 | 12 | i | -5 | -14 | -3 | 11 | .
COc1ccc(NC(=O)c2ccco2)cc1NC(=O)c1ccco1 | 16 | 680 | 4 | 0 | 0 | 2 | .
COC(=O)c1cc(S(=O)(=O)NCCN2CCOCC2)cn1C | -1 | 310 | 14 | -3 | -3 | 8 | .
Cc1ccc(NC(=O)C2CCN(c3ncnc4c3nc3n4CCCCC3)CC2)cc1Cl | -13 | 241 | 12 | 60* | 1 | -4 | 69*
